Assay results: ChEMBL document CHEMBL4270616, “Asymmetrical meta-methoxylated diarylpentanoids: Rational design, synthesis and anti-cancer evaluation in-vitro” (Eur J Med Chem, 2018)

Experiments:
SW-620 [1] = assay: Induction of apoptosis in human SW620 cells assessed as live cells at 10 uM after 72 hrs by Annexin V-FITC/propidium iodide staining based flow cytometry (reference value: 97.34%); format: functional
SW-620 [2] = assay: Induction of apoptosis in human SW620 cells assessed as late apoptotic cells at 1.25 uM after 48 hrs by Annexin V-FITC/propidium iodide staining based flow cytometry (reference value: 0.2%); format: functional
SW-620 [3] = assay: Induction of apoptosis in human SW620 cells assessed as early apoptotic cells at 2.5 uM after 72 hrs by Annexin V-FITC/propidium iodide staining based flow cytometry (reference value: 2.1%); format: functional
SW-620 [4] = assay: Induction of apoptosis in human SW620 cells assessed as live cells at 1.25 uM after 72 hrs by Annexin V-FITC/propidium iodide staining based flow cytometry (reference value: 97.34%); format: functional
MCF7 = assay: Cytotoxicity against human MCF7 cells assessed as inhibition of cell proliferation at 20 uM after 72 hrs by MTT assay relative to control; format: functional; details: MCF7, 72 h
Method in brief: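 Single-concentration screen at 20 μM with 72 h exposure in DMEM with 10% FBS, final DMSO 0.1%. Read-out was MTT (5 mg/mL, 4 h, 37°C), DMSO solubilisation and absorbance at 570 nm, expressed as percent inhibition. Lines reaching a threshold percentage went on to IC50 determination.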

SW-620 [5] = assay: Induction of apoptosis in human SW620 cells assessed as early apoptotic cells at 10 uM after 72 hrs by Annexin V-FITC/propidium iodide staining based flow cytometry (reference value: 2.1%); format: functional
SW-620 [6] = assay: Induction of apoptosis in human SW620 cells assessed as live cells at 5 uM after 24 hrs by Annexin V-FITC/propidium iodide staining based flow cytometry (reference value: 97.03%); format: functional
SW-620 [7] = assay: Induction of apoptosis in human SW620 cells assessed as late apoptotic cells at 2.5 uM after 48 hrs by Annexin V-FITC/propidium iodide staining based flow cytometry (reference value: 0.2%); format: functional
SW-620 [8] = assay: Induction of apoptosis in human SW620 cells assessed as live cells at 1.25 uM after 48 hrs by Annexin V-FITC/propidium iodide staining based flow cytometry (reference value: 96.26%); format: functional
SW-620 [9] = assay: Induction of apoptosis in human SW620 cells assessed as necrotic cells at 2.5 uM after 24 hrs by Annexin V-FITC/propidium iodide staining based flow cytometry (reference value: 0.15%); format: functional
SW-620 [10] = assay: Induction of apoptosis in human SW620 cells assessed as live cells at 2.5 uM after 72 hrs by Annexin V-FITC/propidium iodide staining based flow cytometry (reference value: 97.34%); format: functional
SW-620 [11] = assay: Induction of apoptosis in human SW620 cells assessed as live cells at 5 uM after 72 hrs by Annexin V-FITC/propidium iodide staining based flow cytometry (reference value: 97.34%); format: functional
SW-620 [12] = assay: Induction of apoptosis in human SW620 cells assessed as live cells at 2.5 uM after 24 hrs by Annexin V-FITC/propidium iodide staining based flow cytometry (reference value: 97.03%); format: functional
SW-620 [13] = assay: Induction of apoptosis in human SW620 cells assessed as late apoptotic cells at 1.25 uM after 24 hrs by Annexin V-FITC/propidium iodide staining based flow cytometry (reference value: 0.43%); format: functional
SW-620 [14] = assay: Anticlonogenic activity against human SW620 cells assessed as colony formation at 0.3125 uM after 10 days by crystal violet staining based imaging analysis (reference value: 100%); format: functional
Method in brief: (§1)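 SW620 cells seeded at 1000 cells/well in DMEM, left overnight at 37°C, 5% CO2, then exposed to compound for ten days with drug-containing medium renewed every three days. Cells were PBS-washed, fixed in 4% paraformaldehyde for 15 min, stained with 0.5% (w/v) crystal violet for 10 min, air-dried, photographed, and colonies quantified by image analysis.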

SW-620 [15] = assay: Induction of apoptosis in human SW620 cells assessed as late apoptotic cells at 2.5 uM after 72 hrs by Annexin V-FITC/propidium iodide staining based flow cytometry (reference value: 0.29%); format: functional
SW-620 [16] = assay: Anticlonogenic activity against human SW620 cells assessed as colony formation at 0.625 uM after 10 days by crystal violet staining based imaging analysis (reference value: 100%); format: functional; method in brief: as §1
SW-620 [17] = assay: Induction of apoptosis in human SW620 cells assessed as late apoptotic cells at 1.25 uM after 72 hrs by Annexin V-FITC/propidium iodide staining based flow cytometry (reference value: 0.29%); format: functional
SW-620 [18] = assay: Induction of apoptosis in human SW620 cells assessed as late apoptotic cells at 5 uM after 72 hrs by Annexin V-FITC/propidium iodide staining based flow cytometry (reference value: 0.29%); format: functional
[19] = Cytotoxicity against human EJ28 cells after 72 hrs by MTT assay; format: functional, cell-based; details: EJ-28, 72 h
Method in brief: (§2)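 Tumour lines kept in DMEM with 10% FBS and 1% penicillin/streptomycin at 37°C, 5% CO2. Seeded at 1500-5000 cells/well by doubling time and size, 24 h, then compound in DMSO-containing medium (final DMSO 0.1%) for 72 h. MTT (5 mg/mL) 4 h at 37°C, DMSO solubilisation, absorbance at 570 nm.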

HT-1080 = assay: Cytotoxicity against human HT1080 cells after 72 hrs by MTT assay; format: functional, cell-based; details: HT-1080, 72 h; method in brief: as §2
SW-620 [20] = assay: Cell cycle arrest in human SW620 cells assessed as decrease in G0/G1 phase after 24 hrs by propidium iodide staining based flow cytometry; format: functional
SW-620 [21] = assay: Induction of apoptosis in human SW620 cells assessed as early apoptotic cells at 5 uM after 48 hrs by Annexin V-FITC/propidium iodide staining based flow cytometry (reference value: 2.75%); format: functional
SW-620 [22] = assay: Induction of apoptosis in human SW620 cells assessed as live cells at 5 uM after 48 hrs by Annexin V-FITC/propidium iodide staining based flow cytometry (reference value: 96.26%); format: functional
SW-620 [23] = assay: Anticlonogenic activity against human SW620 cells assessed as colony formation at 1.25 uM after 10 days by crystal violet staining based imaging analysis (reference value: 100%); format: functional; method in brief: as §1
SW-620 [24] = assay: Induction of apoptosis in human SW620 cells assessed as necrotic cells at 5 uM after 48 hrs by Annexin V-FITC/propidium iodide staining based flow cytometry (reference value: 0.23%); format: functional
SW-620 [25] = assay: Induction of apoptosis in human SW620 cells assessed as live cells at 10 uM after 24 hrs by Annexin V-FITC/propidium iodide staining based flow cytometry (reference value: 97.03%); format: functional
SW-620 [26] = assay: Induction of apoptosis in human SW620 cells assessed as necrotic cells at 1.25 uM after 24 hrs by Annexin V-FITC/propidium iodide staining based flow cytometry (reference value: 0.15%); format: functional
SW-620 [27] = assay: Induction of apoptosis in human SW620 cells assessed as early apoptotic cells at 10 uM after 48 hrs by Annexin V-FITC/propidium iodide staining based flow cytometry (reference value: 2.75%); format: functional
SW-620 [28] = assay: Induction of apoptosis in human SW620 cells assessed as early apoptotic cells at 1.25 uM after 72 hrs by Annexin V-FITC/propidium iodide staining based flow cytometry (reference value: 2.1%); format: functional

| Compound | Activity (SW-620 [1]) | Activity (SW-620 [2]) | Activity (SW-620 [3]) | Activity (SW-620 [4]) | inhibition at 20 µM (MCF7) | Activity (SW-620 [5]) | Activity (SW-620 [6]) | Activity (SW-620 [7]) | Activity (SW-620 [8]) | Activity (SW-620 [9]) | Activity (SW-620 [10]) | Activity (SW-620 [11]) | Activity (SW-620 [12]) | Activity (SW-620 [13]) | Activity (SW-620 [14]) | Activity (SW-620 [15]) | Activity (SW-620 [16]) | Activity (SW-620 [17]) | Activity (SW-620 [18]) | IC50 [19] | also measured |
| --- | --- | --- | --- | --- | --- | --- | --- | --- | --- | --- | --- | --- | --- | --- | --- | --- | --- | --- | --- | --- | --- |
| COc1ccc(/C=C2\CCC/C(=C\c3cc(OC)c(OC)c(OC)c3)C2=O)cc1OC | 2.37% | 0.37% | 14.37% | 34.33% | > 50% | 2.85% | 55.03% | 6.7% | 82.82% | 0.27% | 66.34% | 3.13% | 86.22% | 0.31% | 93.6% | 17.24% | 84.6% | 1.3% | 93% | 1700 nM | IC50 (HT-1080): 1100 nM; Activity (SW-620 [20]): Dose-dependent effect; Activity (SW-620 [21]): 12%; Activity (SW-620 [22]): 26.23%; Activity (SW-620 [23]): 0.5%; Activity (SW-620 [24]): 1.55%; Activity (SW-620 [25]): 46.2%; Activity (SW-620 [26]): 0.35%; Activity (SW-620 [27]): 0.37%; Activity (SW-620 [28]): 4.06% |
| COc1ccc(/C=C2\CCC/C(=C\c3cccc(O)c3)C2=O)cc1OC | 2.19% | 0.92% | 4.52% | 92.34% | > 50% | 2.49% | 73.65% | 3.83% | 94.54% | 0.2% | 63.72% | 6.2% | 93.7% | 0.31% | 97.9% | 4.57% | 93.4% | 1.82% | 81.02% | 1800 nM | IC50 (HT-1080): 1700 nM; Activity (SW-620 [20]): Dose-dependent effect; Activity (SW-620 [21]): 12.04%; Activity (SW-620 [22]): 36.63%; Activity (SW-620 [23]): 0.8%; Activity (SW-620 [24]): 2.86%; Activity (SW-620 [25]): 50.73%; Activity (SW-620 [26]): 0.17%; Activity (SW-620 [27]): 9.84%; Activity (SW-620 [28]): 5.22% |
